The source made the active and inactive calls. The calls are words filed in the database; no cut-off is given here.
Experiments:
HCT-116 = assay: Cytotoxicity against human HCT-116 cells assessed as inhibition of cell viability incubated for > 24 hrs; assay type: functional
[1] = biological target: Dual specificity protein kinase CLK1 (Homo sapiens) (UniProt P49759); assay: Inhibition of CLK (unknown origin) in human HCT-116 cells assessed as phospho SR level at 10 uM incubated for 6 hrs by immunoblot analysis; assay type: cell-based
Outline: (§1)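 HCT116 cells were exposed to compound for 3 or 6 h, then lysed in 1× SDS sample buffer (0.16% SDS, Tris-HCl pH 6.8) and boiled 5 min. Lysates were run on 5–15% or 4–12% gradient gels and transferred to nitrocellulose or PVDF. Membranes were blocked in 5% milk or 3% BSA/TBS-T and probed overnight at 4 °C with anti-SR protein (16H3) or anti-phospho-SR (1H4, 1/1000), with GAPDH as loading control.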

[2] = biological target: Dual specificity protein kinase CLK1 (Homo sapiens) (UniProt P49759); assay: Inhibition of CLK (unknown origin) in human HCT-116 cells assessed as SRSF1 level at 10 uM incubated for 6 hrs by immunoblot analysis; assay type: cell-based; outline: as §1
[3] = biological target: Dual specificity protein kinase CLK1 (Homo sapiens) (UniProt P49759); assay: Inhibition of CLK (unknown origin) in human HCT-116 cells assessed as SRSF4 level at 10 uM incubated for 6 hrs by immunoblot analysis; assay type: cell-based; outline: as §1
[4] = biological target: Dual specificity protein kinase CLK1 (Homo sapiens) (UniProt P49759); assay: Inhibition of CLK (unknown origin) in human HCT-116 cells assessed as SRSF6 level at 10 uM incubated for 6 hrs by immunoblot analysis; assay type: cell-based; outline: as §1
[5] = biological target: Dual specificity protein kinase CLK2 (Homo sapiens, UniProt P49760); assay: Inhibition of N-terminal FLAG-tagged human CLK2 using ULight MBP peptide as substrate incubated for 10 mins in presence of ATP incubated for 45 mins by LANCE Ultra kinase assay
Chain of Dual specificity protein kinase CLK2 (P49760 whole entry): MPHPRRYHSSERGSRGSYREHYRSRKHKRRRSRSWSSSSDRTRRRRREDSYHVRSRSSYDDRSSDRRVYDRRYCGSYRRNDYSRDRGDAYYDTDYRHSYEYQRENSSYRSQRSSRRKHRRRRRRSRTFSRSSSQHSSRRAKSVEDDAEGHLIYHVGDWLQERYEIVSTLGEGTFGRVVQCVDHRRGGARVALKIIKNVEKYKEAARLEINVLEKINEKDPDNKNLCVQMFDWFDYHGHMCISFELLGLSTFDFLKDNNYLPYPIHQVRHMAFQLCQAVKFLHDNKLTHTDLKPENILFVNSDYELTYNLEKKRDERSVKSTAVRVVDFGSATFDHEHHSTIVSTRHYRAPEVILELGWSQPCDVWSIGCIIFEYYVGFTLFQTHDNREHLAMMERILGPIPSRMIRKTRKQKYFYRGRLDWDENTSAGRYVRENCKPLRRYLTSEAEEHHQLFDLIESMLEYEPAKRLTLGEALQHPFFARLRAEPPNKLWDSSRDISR

Chain of Dual specificity protein kinase CLK1 (Homo sapiens) (P49759 whole entry, looked up): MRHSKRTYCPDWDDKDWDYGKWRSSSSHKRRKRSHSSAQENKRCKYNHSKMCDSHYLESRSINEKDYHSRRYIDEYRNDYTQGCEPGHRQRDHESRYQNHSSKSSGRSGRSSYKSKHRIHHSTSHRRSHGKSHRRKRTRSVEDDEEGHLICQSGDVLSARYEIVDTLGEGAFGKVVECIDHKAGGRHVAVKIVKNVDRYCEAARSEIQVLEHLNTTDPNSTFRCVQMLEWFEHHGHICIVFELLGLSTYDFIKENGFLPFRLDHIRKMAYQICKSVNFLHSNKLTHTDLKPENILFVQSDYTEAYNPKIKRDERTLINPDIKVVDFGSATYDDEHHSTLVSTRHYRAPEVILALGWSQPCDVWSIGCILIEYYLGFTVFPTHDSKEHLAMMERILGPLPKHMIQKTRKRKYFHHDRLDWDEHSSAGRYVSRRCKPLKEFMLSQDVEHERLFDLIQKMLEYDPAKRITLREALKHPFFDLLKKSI

CCOC(=O)c1c(/C(C#N)=C\N)c2ccc(Cl)c(Cl)c2n1C
GI (HCT-116): >50 µM | inhibition [1]: Active | inhibition [2]: Active | inhibition [3]: Active | inhibition [4]: Active

CC(C)(CCc1nn[nH]n1)c1ccc(C(=O)Nc2cn3cc(C(F)(F)F)ccc3n2)cc1
IC50 [5]: 360 nM

CC(C)(CCc1nn[nH]n1)c1ccc(C(=O)Nc2cn3cc(-c4ccncc4)ccc3n2)cc1
IC50 [5]: 50 nM

CCN1CCN(C(=O)C(C)(C)c2ccc(C(=O)Nc3cn4cc(-c5ccncc5)ccc4n3)cc2)CC1
IC50 [5]: 15 nM

CC(C)(C(=O)N1CCNCC1)c1ccc(C(=O)Nc2cn3cc(-c4ccncc4)ccc3n2)cc1
IC50 [5]: 150 nM

From ChEMBL document CHEMBL5696444 (Nat Commun, 2017)
